Compound activity deposited in PubChem by several laboratories.
This is a sample that favours compounds with a hit; in the whole collection about 2.3% have one here.
PfHsp90 set2 = growth inhibition of yeast expressing Plasmodium Hsp90 | S. cerevisiae expressing PfHsp90, BacTiter-Glo ATP, 48 h; yeast lacking PDR1 and PDR3 efflux regulators | inhibition, % at 9.4 µM | 310,000 tested, 0.32% active | AID 504621;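 active means every replicate shows inhibition above about 80%, whatever the replicate mean, limit read from the data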;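 further: 0% = DMSO neutral controls and 100% = 20 µM radicicol positive controls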
Rtt109 Vps75 = blocks Candida albicans Rtt109/Vps75 acetyltransferase activity; purified Rtt109/Vps75, ThioGlo CoA-SH fluorescence, 4 h; inhibition, % at 34.9 µM; 330,000 tested, 0.16% active; AID 540336;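 active means inhibition of at least 50% in every replicate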
PAX8 reporter = inhibitors of PAX8 transcriptional activity in RMG-I cells | inhibition, % at 12.6 µM | AID 652154 | 360,000 tested, 1.2% active | RMG-I TPO-luciferase reporter, SteadyGlo, 24 h;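 active means mean replicate inhibition at least 60% with every replicate also reaching 60%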;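 further: luciferase light reporting Pax8 driven TPO promoter activity; plate controls were median of neutral control wells for no effect and mitoxantrone controls for full effect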
Env fusion inh = inhibitors of HIV Env-mediated cell fusion; HeLa-JRFL Env/CEM21 cell fusion, luciferase; inhibition, % at 12.3 µM; 360,000 tested, 1.1% active;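 active means mean replicate inhibition score of at least 50 and every replicate individually at or above 50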;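 further: 0% = plate neutral controls and 100% = maraviroc near 300 nM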
Glyco luc inh = blocks N-linked glycosylation in D54 reporter cells | D54 ERlucT glycosylation luciferase reporter, 24 h; percent of 100 nM tunicamycin response | reporter increase, % at 12.5 µM | 360,000 tested, 0.23% active | AID 588692;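 active means mean luciferase reporter signal, scaled so untreated is 0 and the glycosylation-blocking control 100, at or above a set limit in every replicate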;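 further: luciferase carries N-glycosylation sites so blocking glycosylation raises the light; 0% = median of neutral control wells and 100% = median of 100 nM tunicamycin wells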
Arrestin-AP2 inh = blocks beta-arrestin peptide binding to AP2 adaptin; 340,000 tested, 0.31% active; FITC-arrestin peptide / GST-AP2 beads, flow cytometry; AP2 beta2 appendage carries R879A mutation; AID 504490; inhibition, % at 10 µM;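 active means inhibition above a set limit, near 3 SD of compounds lacking own fluorescence, cut at about 54% in these data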;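 further: plate controls were DMSO wells for no effect and 5 µM unlabelled arrestin peptide for full effect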
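Material – GST-tagged AP2 beta2-adaptin appendage (R879A) on 4 µm glutathione beads · Probe or stimulus – fluorescein-tagged arrestin peptide at 50 nM final · Timing – 12 min plus 1 h, RT · Detection – bead flow cytometry, FITC channel · Read-out basis – inhibition as reduced fluorescein signal on beads, percent · Medium – PBS plus Tween 20 (0.05%) and BSA (0.1%)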
Arr-AP2 CP1 = inhibitors of human beta-arrestin and AP2 interaction. inhibition, % at 10 µM. shares compounds with Arrestin-AP2 inh. GST-AP2 beads, FITC arrestin peptide binding, flow cytometry; GST-fused beta2-adaptin appendage, R879A mutant. 1,300 tested, 2% active;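 active means inhibition above a set limit, roughly 3 SD of non-fluorescent compound noise, cut at about 38% in these data; inactive means inhibition at or below that limit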;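 further: loss of bead fluorescence from 50 nM FITC arrestin peptide bound to appendage; 0% = negative control wells and 100% = excess unlabelled arrestin peptide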
Target sequence (P63010 whole entry, looked up, the tested form may be a part, one chain of several): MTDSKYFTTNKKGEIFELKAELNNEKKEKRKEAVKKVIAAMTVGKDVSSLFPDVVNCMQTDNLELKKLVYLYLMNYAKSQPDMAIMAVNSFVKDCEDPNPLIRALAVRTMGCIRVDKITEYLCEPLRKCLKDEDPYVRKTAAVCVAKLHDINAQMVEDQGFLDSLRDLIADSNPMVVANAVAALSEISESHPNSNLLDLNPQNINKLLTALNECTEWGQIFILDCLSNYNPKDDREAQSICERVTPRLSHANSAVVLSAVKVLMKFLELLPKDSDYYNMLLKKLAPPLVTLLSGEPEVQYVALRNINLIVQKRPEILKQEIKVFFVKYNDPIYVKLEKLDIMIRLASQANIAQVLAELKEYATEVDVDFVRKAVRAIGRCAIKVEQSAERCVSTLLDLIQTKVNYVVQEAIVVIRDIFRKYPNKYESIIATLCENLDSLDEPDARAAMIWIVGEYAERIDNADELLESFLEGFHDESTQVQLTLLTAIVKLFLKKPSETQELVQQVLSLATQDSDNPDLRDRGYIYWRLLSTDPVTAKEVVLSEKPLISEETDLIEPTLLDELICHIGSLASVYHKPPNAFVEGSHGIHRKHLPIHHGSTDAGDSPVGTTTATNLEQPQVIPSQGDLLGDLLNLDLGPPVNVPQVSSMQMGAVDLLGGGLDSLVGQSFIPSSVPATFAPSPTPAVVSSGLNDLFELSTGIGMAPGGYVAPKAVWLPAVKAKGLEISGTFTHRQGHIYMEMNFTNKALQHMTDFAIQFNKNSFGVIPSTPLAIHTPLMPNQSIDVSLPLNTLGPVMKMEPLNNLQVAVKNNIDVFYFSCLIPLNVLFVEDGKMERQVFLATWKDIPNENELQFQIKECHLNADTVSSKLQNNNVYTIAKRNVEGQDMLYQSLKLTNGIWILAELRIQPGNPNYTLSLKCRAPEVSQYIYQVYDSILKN
GST GSH counter = counter-screen for beta-arrestin AP2 inhibitors: GST-GSH bead binding | shares compounds with Arrestin-AP2 inh | GST-fluorescein binding to GSH beads, fluorescence | inhibition, % at 10 µM | 1,300 tested, 2% active;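 active means inhibition above 50%, about 3 SD of the inhibition seen with non-fluorescent compounds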;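 further: fluorescein maleimide labelled GST captured on 4 micron glutathione beads; higher means more loss of bead fluorescence from quenching or blocked binding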
Starred values were filed as active, the others as inactive; . = not tested or not shown; [ ] = dose if it differs, or a comment.

SMILES	PfHsp90 set2	Rtt109 Vps75	PAX8 reporter	Env fusion inh	Glyco luc inh	Arrestin-AP2 inh	Arr-AP2 CP1	GST GSH counter
Cc1cc(NC(=O)COC(=O)CCS(=O)(=O)c2cc(Cl)ccc2Cl)no1	6	-11	-20	-2	-2	57*	-11	11
COc1cccc(NC(=O)N(C)C[C@@H]2Oc3ncc(C#Cc4ccc(F)cc4)cc3C(=O)N([C@@H](C)CO)C[C@H]2C)c1	.	.	.	12[16.7 µM]	.	.	.	.
Cc1cccc(-c2ccc([C@H]3[C@@H](CO)N4CCCCN(S(=O)(=O)c5cccc(C)c5)C[C@H]34)cc2)c1	.	.	-19	.	.	.	.	.
CCOC(=O)N1CCN(C(=O)CCSCCc2ccncc2)CC1	-9	-1	.	.	1	57*	-5	-6
O=S(=O)(Nc1ccc(O)c2ncccc12)c1ccccc1F	.	.	34	-24	11	.	.	.
COC(=O)c1nc(-c2ccc(C)cc2)oc1N(C)C	6	4	.	.	2	59*	10	11
CCN1CCN(S(=O)(=O)c2ccc(OC)c(NC(=O)c3ccccc3)c2)CC1	1	-4	-2	5	-1	3	4	-2
Cc1cnc(C(=O)OCC(=O)N2c3ccccc3CC2C)cn1 (stereo not drawn)	.	-7	-6	9	1	55*	-5	-1
OC[C@H]1[C@@H](c2ccc(C3=CCCC3)cc2)[C@H]2CN(CCC(F)(F)F)CCCCN21	.	.	13	.	.	.	.	.
CCOc1cc(S(=O)(=O)N2CC=C(c3ccc(F)cc3)CC2)c(OCC)cc1-n1cnnn1	14	-7	.	.	8	-4	.	.
CN(Cc1cccc(F)c1)C(=O)c1cc(S(=O)(=O)N2CCOCC2)ccc1N1CCCC1	-1	9	0	4	4	-2	-4	-4
C[C@@H]1CN([C@H](C)CO)S(=O)(=O)c2ccc(C3=CCCCC3)cc2O[C@H]1CN(C)C	.	.	.	11[16.7 µM]	.	.	.	.
COc1ccccc1CNC(=O)C[C@@H]1C[C@H]2c3cc(NC(=O)NC4CCCC4)ccc3O[C@H]2[C@H](CO)O1	.	.	5	-2[16.7 µM]	.	.	.	.
Cc1ccc(NC(=O)CNS(=O)(=O)c2ccc(F)cc2)cc1C	-2	3	5	-3	-1	55*	-7	-5
Cc1cc(NS(=O)(=O)c2ccccc2)c([N+](=O)[O-])cc1C	-2	-1	12	11	3	62*	13	-7
Cc1noc(C)c1S(=O)(=O)N(C)C[C@H]1Oc2ccc(NS(=O)(=O)c3ccc(F)cc3)cc2CC(=O)N([C@@H](C)CO)C[C@H]1C	.	.	.	14[16.7 µM]	.	.	.	.
Cc1ccnc(NC(=O)c2cccc(S(=O)(=O)N3CCCC3)c2)c1	-8	30	-13	3	0	60*	24	1
CC(C)(C)NC(=O)/C(=C/c1ccco1)c1ccccc1	-5	10	.	.	2	88*	9	-2
CCC(=O)NC1=C(Cl)C(=O)C(NC(=O)CC)=C(Cl)C1=O	14	-1	86*	-71	6	66*	61*	6
N#Cc1ccccc1OCC(=O)OCC(=O)NCc1ccc2c(c1)OCO2	7	5	6	-10	0	55*	5	-5
CC(=O)N/N=C\c1ccccc1OC/C=C/c1ccccc1	-9	-2	-66	-60	-1	58*	-12	-5
CCCN(CCC)C(=O)CSc1nc2ccccc2c(=O)n1CC1COc2ccccc2O1 (stereo not drawn)	13	5	16	26	-4	0	.	.
CC(C)(C)c1ccccc1OCC(=O)NCc1ccccc1	1	-5	11	13	-5	64*	4	-8
COc1cc(/C=C2\COC/C(=C\c3ccc(O)c(OC)c3)C2=O)ccc1O	-4	28	53	-141	-12	49	.	.
O=C(C[C@@H]1CC[C@H]2[C@@H](COC[C@@H](O)CN2C(=O)c2ccccc2F)O1)N1CCOCC1	.	.	-1	.	.	.	.	.
SMILES	PfHsp90 set2	Rtt109 Vps75	PAX8 reporter	Env fusion inh	Glyco luc inh	Arrestin-AP2 inh	Arr-AP2 CP1	GST GSH counter
Cc1ccc(SCC(=O)NNC(=O)CCS(=O)(=O)c2ccc(C)cc2)cc1	-8	-2	-23	3	3	54*	2	-2
Cc1noc(C)c1S(=O)(=O)Nc1ccc2c(c1)C(=O)N([C@H](C)CO)C[C@H](C)[C@H](CN(C)Cc1ccc(Cl)c(Cl)c1)OCCCC[C@@H](C)O2	.	.	-12	-38[16.7 µM]	.	.	.	.
CC1CCN(S(=O)(=O)N2CCC(C(=O)O)CC2)CC1	3	-1	-32	.	-5	56*	20	-4
O=C(Nc1ccc(N2CCN(C(=O)c3ccccc3)CC2)cc1)c1ccc2c(c1)OCCO2	-17	-6	-23	.	-10	-2	.	.
Cc1cccc(C)c1NC(=O)CN(C)C(=O)c1cccc(NS(=O)(=O)c2ccccc2)c1	8	6	-1	.	0	59*	-11	-1
Cc1cccc(COCC(Cc2ccccc2)N2CCN(C(=O)c3cc(Cl)cc(Cl)c3)CCC2=O)c1 (stereo not drawn)	-36	-1	.	.	-2	-2	.	.
COc1cccc(OC)c1C(=O)Nc1cc(C)nn1-c1nc2ccccc2[nH]1	4	0	15	29	1	36	1	5
COCCNC(=O)C[C@H]1CC[C@@H]2[C@H](COc3ccc(NC(=O)Cc4ccccc4)cc3C(=O)N2C)O1	.	.	-10	-6[16.7 µM]	.	.	.	.
COc1ccc(CN(C)C[C@H]2Oc3c(NS(=O)(=O)c4ccc(OC)cc4)cccc3C(=O)N([C@@H](C)CO)C[C@@H]2C)cc1	.	.	.	-10[16.7 µM]	.	.	.	.
Cc1cc(NCCCOC(C)C)n2c(nc3ccccc32)c1C#N	-14	-14	2	0	-1	-3	.	.
CC(C)c1nnc(NC(=O)Cc2ccccc2[N+](=O)[O-])s1	17	3	-3	-2	1	58*	-6	4
Cc1c(Cl)cccc1NC(=O)Nc1ccc(C(N)=O)cc1	-2	4	9	-3	-3	104*	0	5
O=S(=O)(N[C@H]1CC[C@H](CCn2cc(C3CC3)nn2)O[C@@H]1CO)c1ccc(Cl)cc1	.	.	-2	5[16.7 µM]	.	.	.	.
COC(=O)CNC(=O)C12CC3(C)CC(C)(CC(C)(C3)C1)C2	-1	2	.	.	1	59*	-7	-1
CCc1[nH]nc2c1C(Cc1ccccc1)C(C#N)=C(N)O2 (stereo not drawn)	-5	-1	.	-42	0	6	.	.
